Compound activity from PubChem BioAssay.
ANO1 block = inhibitors of mouse TMEM16A calcium-activated chloride channel; HEK293 TMEM16A/YFP iodide influx fluorescence, ionomycin; normalized B-score (activity score, 25-100; higher = stronger inhibition) at 10 µM; 310,000 compounds, 1.2% hits; AID 588511;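 active = ratio plate-corrected score three or more library SD toward inhibition, starting fluorescence score within five deviations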;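 note: score derived from kinetic fluorescence span divided by baseline fluorescence per well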
m5-HT2A agonist = mouse HTR2A agonism via beta-arrestin recruitment; CHO-K1 mHTR2A beta-arrestin complementation, luminescence; percent of 30 µM serotonin response; activation, % at 7.6 µM; 360,000 compounds, 0.66% hits;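 active = activation above a run cutoff, the mean activation of all tested compounds plus 3 SD, cut at about 14% in these data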;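 note: 0% = plate median of compound wells and 100% = 30 µM serotonin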
MC4R antag cAMP = human MC4R antagonism in cAMP assay | 360,000 compounds, 0.48% hits | AID 540295 | MC4R-expressing cells, MTII-stimulated cAMP, LANCE TR-FRET | inhibition, % at 6.5 µM | P32245;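 active = inhibition above its plate's cutoff, the mean of tested wells on that plate plus 3 SD, cut at about 29% in these data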;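 note: 0% = Melanotan II alone and 100% = Melanotan II plus saturating MCL0020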
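Test system: U2OS cells stably expressing human melanocortin 4 receptor (MC4R); also added: Melanotan II challenge; compound: 6.5 µM single dose; timing: 30-min compound preincubation, 1-h Melanotan II challenge, 1-h detection, room temperature; signal: Eu-cAMP/anti-cAMP TR-FRET, emission 671 nm; repeats: one well per compound, no replicates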
ANO1 activ = activators or potentiators of mouse TMEM16A chloride channel; Q8BHY3; HEK293 TMEM16A/YFP-H148Q/I152L, iodide quench fluorescence; active compounds read low; B-score at 10 µM; 340,000 compounds, 0.3% hits;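 active = fluorescence-ratio B-score plate-corrected deviation score at least 3 library SD below zero, with starting fluorescence score within 5 deviations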;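 note: channel opened by trigger with iodide after compound preincubation; score built on the fluorescence ratio of max minus min over baseline; more negative score means more quench and so TMEM16A activation or potentiation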
MC4R ag barr = human MC4R agonism via beta-arrestin. P32245. U2OS MC4R beta-arrestin complementation, luminescence; percent of melanotan II response, DMSO zero. activation, % at 8.9 µM. 360,000 compounds, 0.98% hits. AID 540308;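 active = activation above a per-plate cutoff, the mean activation of sample wells on that plate plus 3 SD, cut at about 8% in these data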
MIN6 prolif = MIN6 beta-cell proliferation induction; MIN6 cells proliferation, ATPlite luminescence, 48 h; cells starved in 0.2% serum; 100% = growth in 10% serum; 330,000 compounds, 0.29% hits; AID 2380; proliferation, % at 10 µM;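 active = compounds whose signal lies at least 3.5 SD above the mean of all wells on their plate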;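 note: 0% = DMSO-treated cells in low-serum medium and 100% = 10% serum control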
MOR ag counter = OPRM1 agonism in mouse HTR2A counterscreen; AID 624380; activation, % at 9.3 µM; U2OS OPRM1 beta-arrestin PathHunter, luminescence; DMSO 0%, DAMGO 9.3 µM 100%; 2,300 compounds, 5.3% hits; shares compounds with m5-HT2A agonist;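 active = mean activation above the mean of DMSO-only wells plus 3 SD, cut at about 0.5% in these data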
HTR2A ag conf = mouse HTR2A agonism confirmed; activation, % at 7.6 µM; 2,300 compounds, 19% hits; AID 624381; shares compounds with m5-HT2A agonist; CHO-K1 PathHunter beta-arrestin recruitment, luminescence; DMSO 0%, 30 µM serotonin 100%;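 active = mean activation across triplicates above the hit threshold derived in the original primary screen, cut at about 15% in these data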
Numbers without * were called inactive; i = inactive; . = no result given. Most compounds without a hit are left out; they make up all but 3.4% or so of the library.

SMILES	ANO1 block	m5-HT2A agonist	MC4R antag cAMP	ANO1 activ	MC4R ag barr	MIN6 prolif	MOR ag counter	HTR2A ag conf
CCCN1/C(=C(\C#N)C2=NS(=O)(=O)c3ccccc32)N(C)c2ccccc21	.	-2	4	i	0	.	.	.
N#Cc1ccccc1S(=O)(=O)N1CCN(CC(=O)Nc2ccccc2C(=O)NC2CC2)CC1	.	7	1	i	-1	6	.	.
CCCn1nc(C(=O)Nc2ccc3nc(N4CCOCC4)sc3c2)ccc1=O	.	21*	14	i	-1	-3	0	0
CCc1onc(C)c1C(=O)Nc1ccc(N2CCOCC2)cc1	.	-3	-2	i	-2	0	.	.
CC(=O)Oc1ccc(C(=O)Nc2ccc(S(=O)(=O)NCC3CCCO3)cc2)cc1 (centres undefined)	i	-5	-11	i	1	2	.	.
Cc1cccc(C(=O)OCC(=O)c2ccc3c(c2)NC(=O)CO3)c1	.	-4	-3	i	0	-3	.	.
O=C(c1ccc(Br)o1)N1CCN(Cc2ccc3c(c2)OCO3)CC1	i	17*	2	i	2	-1	0.8*	20*
COc1cccc(C(O)c2nc(-c3cccc(CO)c3)cs2)c1 (centres undefined)	.	5	5	.	-2	.	.	.
CCOc1ccccc1CN1CCNC(=O)C1CC(=O)NCCN1CCOC1=O (centres undefined)	i	15*	16	i	0	-1	0	-3
CCOC(=O)NC(=O)COC(=O)CNC(=O)c1cccc(OC)c1	i	20*	12	i	-1	-4	-1	-3
COc1ccc(NC(=O)COC(=O)C2CC(=O)N(c3ccc(OC(C)C)cc3)C2)cc1 (centres undefined)	i	11	22	i	-1	-1	.	.
O=C(c1ccco1)N1CCN(Cc2ccccc2F)CC1	i	20*	4	i	0	-5	0	76*
CC(C)=CC(=O)N1CC[C@@H](N2CCN(c3ccccc3F)CC2)[C@H](O)C1	i	17*	5	i	-2	1	0	43*
COc1ccc(C=CC(=O)c2ccc3cc(OC)c(OC)cc3c2)cc1OC	.	17*	18	.	-1	.	-1	1
Cc1ccccc1-n1c(=O)cc(N2CCN(C(=O)c3ccco3)CC2)[nH]c1=O	i	24*	-7	i	0	-1	-1	-2
O=C(O)c1cccc2c1-c1ccc([N+](=O)[O-])cc1C2=O	.	-2	1	i	-1	.	.	.
COc1ccc(C(C)(C)C)cc1NC(=O)COC(=O)CSCc1c(C)noc1C	.	2	-1	i	4	-3	.	.
COc1ccc(CCN2CC(C(=O)OCC(=O)N(C)CC(=O)Nc3ccccc3Cl)CC2=O)cc1OC (centres undefined)	.	6	10	i	-2	.	.	.
CCCCCCN1C(=O)CC(NC(=O)OCC2c3ccccc3-c3ccccc32)C/C=C\C1C(C)C (centres undefined)	.	16*	12	i	0	.	-1	-5
Cn1c(-c2cccc([N+](=O)[O-])c2)cnc1NCc1cccc([N+](=O)[O-])c1	i	-2	16	i	0	-3	.	.
Clc1ccccc1OCc1nn2c(-c3ccncc3)nnc2s1	i	-8	14	i	-1	-1	.	.
Cc1ccc(C(C)C)c(OCC(=O)OCC(=O)NC2CC2)c1	.	26*	5	i	0	3	0	-1
CN1C2CCC1CC(NS(=O)(=O)c1ccc(C#N)cc1)C2 (centres undefined)	i	16*	9	i	-1	5	-1	-2
C[C@@H]1CN([C@H](C)CO)S(=O)(=O)c2ccc(C#Cc3ccccc3F)cc2O[C@H]1CN(C)C(=O)c1ccc2c(c1)OCO2	.	20*	11	.	-2	.	0	32*
CCC(=O)OCn1nnc2ccccc2c1=O	i	-2	14	i	-3	0	.	.
SMILES	ANO1 block	m5-HT2A agonist	MC4R antag cAMP	ANO1 activ	MC4R ag barr	MIN6 prolif	MOR ag counter	HTR2A ag conf
COc1ccc2oc(C(=O)OCC(=O)N3CCCC(C)C3)c(C)c2c1 (centres undefined)	i	20*	1	i	2	-3	-1	-3
CCCCN(C(=O)CC1CCCCC1)c1c(N)n(CCCC)c(=O)[nH]c1=O	.	2	22	.	2	.	.	.
Cc1cc2nc(C)n(CCCN)c2cc1C	i	-9	-5	i	0	-2	.	.
CC(=O)NCCNC(=O)C1(C)Cc2c(-c3ccc(C(N)=O)cc3)ccnc2O1 (centres undefined)	.	24*	2	.	2	.	-1	-1
CCN(CCCNC(=O)C1CCCN(S(=O)(=O)c2cnc[nH]2)C1)c1ccccc1 (centres undefined)	i	18*	5	i	-1	-2	0	-2
O=C(NCCc1ccccc1)C1CCCN(c2ncnc3c2nc2n3CCCCC2)C1 (centres undefined)	i	15*	2	i	-1	-3	-1	-5
Cc1cc(NC(=O)c2cc([N+](=O)[O-])ccc2Cl)no1	i	17*	13	i	-1	-2	0	-2
O=C1CC[C@@H](OCc2ccccc2)CCN1CC[C@H](Sc1ccccc1)c1ccccc1	i	-7	7	i	3	-8	.	.
Cc1cc(=O)oc2cc(O)cc(O)c12	.	-2	-8	i	0	.	.	.
Cc1nnc2n(-c3ccccc3)c(=O)c3c4c(sc3n12)COC(C(C)C)C4 (centres undefined)	i	1	7	i	-1	-2	.	.
CCOc1ccccc1C(=O)NCC(=O)NNC(=O)c1cccs1	.	19*	7	i	-2	-1	-1	-5
COc1cc(Br)cc(CN2CCN(c3ncccn3)CC2)c1O	i	33*	3	i	-1	-1	0	106*
COc1ccc(C)c2sc(N(CCN(C)C)C(=O)/C=C/c3cccs3)nc12	i	24*	-2	i	29*	-8	1.0*	12
